Rows were chosen to be rich in hits. Some 1.6% of all compounds tested hit in one or more screens of this group.
PfGluPho inh = PfG6PD (Plasmodium falciparum) enzyme inhibition; PfGluPho enzyme, NADPH resazurin-diaphorase fluorescence; inhibition, % at 20 µM; actives 0.78% (n = 350,000);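 active = inhibition reaching at least a set limit at 20 µM in the primary screen, cut at about 59% in these data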
T cell modulator = T cell immune modulators affecting CD8 T cell-vesicle binding; 2C CD8+ T cell-vesicle binding, flow cytometry; stronger effect = lower value; response (vesicle binding), % at 7 µM; actives 0.068% (n = 330,000); AID 2052;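 active = response, share of CD8 T cells binding vesicles, and their 90th percentile fluorescence all below set limits, cut at about 80% in these data, passing the limit was not always enough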;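 also: values below 100% mean blocked vesicle binding to the CD8+ T cells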
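System: murine 2C transgenic CD8+ T lymphocytes; also added: QL9-loaded Drosophila micro-vesicles; times: binding 1.5 h at 37 °C; measured by: flow cytometry, PE anti-B7-1 (FL2) versus Alexa647 anti-CD8 (FL8), PFA-fixed; control set: Peptide-free naked vesicles (low) and QL9 vesicles with 0.7% DMSO vehicle (high)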
PKA-R2B activ = activators of human PKA-R2B complex | P22694+P31323 | PKA-R2B holoenzyme dissociation, Cy5-IP20 fluorescence polarization; R2B truncated from residue 108, S112A mutant; 0% DMSO only, 100% 113 µM cGMP | activation, % at 11.4 µM | actives 0.079% (n = 340,000);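 active = activation above a cutoff set at the mean over all compounds plus 3 SD, cut at about 18% in these data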;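 also: higher means more holoenzyme dissociation and a rise in polarization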
Target sequence (P31323 whole entry, looked up, other chains not shown, the tested form may be a part): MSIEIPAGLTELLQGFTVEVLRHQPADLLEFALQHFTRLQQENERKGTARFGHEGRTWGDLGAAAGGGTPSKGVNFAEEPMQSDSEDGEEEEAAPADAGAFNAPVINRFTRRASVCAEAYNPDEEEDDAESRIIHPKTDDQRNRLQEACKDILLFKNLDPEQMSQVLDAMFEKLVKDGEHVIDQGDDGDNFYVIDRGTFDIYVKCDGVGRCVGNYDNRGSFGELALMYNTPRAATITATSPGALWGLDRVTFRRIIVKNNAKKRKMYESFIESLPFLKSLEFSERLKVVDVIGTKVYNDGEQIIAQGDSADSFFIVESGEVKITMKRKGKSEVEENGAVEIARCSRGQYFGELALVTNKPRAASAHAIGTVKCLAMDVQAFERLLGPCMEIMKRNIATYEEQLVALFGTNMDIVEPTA
ATG4B inh = inhibitors of human ATG4B cysteine protease; Q9Y4P1; ATG4B cleavage of LC3-PLA2, NBD-HPC fluorescence, 1 h; inhibition, % at 8.33 µM; actives 0.51% (n = 340,000); AID 504462; in the data active = inhibition above about 40%
PKA-R1A act = activates the PKA-R1A holoenzyme complex; P00514+P68181; PKA-R1A dissociation, Cy5-IP20 fluorescence polarization; scaled: DMSO 0%, 113 µM cGMP 100%; activation, % at 11.4 µM; actives 0.083% (n = 340,000); AID 504707;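 active = percent activation above the mean of all tested compounds plus 3 SD, cut at about 19% in these data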;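 also: higher means more PKAc released from R1A so a rise in polarization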
HKDC1 inhibitor = inhibitors of human hexokinase HKDC1. Q2TB90. inhibition, % at 20 µM. actives 0.16% (n = 340,000). AID 493160. recombinant HKDC1, G6PDH/diaphorase resazurin coupled fluorescence;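 active = inhibition above about 35% when tested at 20 µM, limit read from the data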
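Test system: Recombinant HKDC1 (HK5) hexokinase enzyme, produced in-house | Input: HKDC1 at 5 µg/mL | Buffer or medium: Tris pH 8.0 buffer with MgCl2, Tween-20, BSA, BME | Schedule: 90 min reaction incubation at room temperature, dark | Technique: Resazurin-to-resorufin fluorescence via G6PDH and diaphorase coupling, 525/613 nm | Controls: DMSO wells with and without enzyme mix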
PfG6PD confirm = PfG6PD inhibition, single-dose confirmed | shares compounds with PfGluPho inh | recombinant PfGluPho, NADPH-diaphorase-resazurin fluorescence | inhibition, % at 20 µM | actives 34% (n = 2,400);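 active = inhibition of at least 50% at 20 µM in any single replicate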
Diaph ctr 10uM = counter-screen for P. falciparum G6PD inhibitors: diaphorase inhibitors, oxidizers. shares compounds with PfGluPho inh. diaphorase-coupled resazurin reduction, fluorescence, NADPH 10 uM. inhibition, % at 20 µM. actives 39% (n = 820);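 active = average inhibition reaching 50% or more with the compound at 20 µM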;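 also: resorufin red fluorescence formed as diaphorase reduces resazurin using NADPH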
Diaphorase 30uM = inhibits diaphorase or oxidizes, flagging false PfG6PD hits; shares compounds with PfGluPho inh; actives 29% (n = 820); Diaphorase/resazurin coupled assay, resorufin fluorescence, 30 uM NADPH; inhibition, % at 20 µM;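 active = inhibition averaging 50% or more, tested at 20 µM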
Large screens that a line does not name were inactive (follow-up assays come after a bar, where shown).

O=C1CCCC2=C1C(c1ccc(Br)cc1)c1c([nH]c(=S)[nH]c1=O)N2 (stereo not drawn)	none
Oc1cc2c(cc1O)[C@H]1c3ccc(O)c(O)c3OC[C@@]1(O)C2	PfGluPho inh 113.3 | PfG6PD confirm 97.5 | Diaph ctr 10uM 56.1 | Diaphorase 30uM inactive
COc1ccc2c(c1)C1(C)CC(C)(C)N2C(=O)N1c1ccccc1 (stereo not drawn)	PfGluPho inh 73.3 | PfG6PD confirm inactive
O=C1NCCCc2c1oc1ccc(O)cc21	none
Cc1cc(C)nc(/N=C(\N)Nc2ccccc2-c2ccccc2)n1	PfGluPho inh 72 | PfG6PD confirm 55 | Diaph ctr 10uM 52 | Diaphorase 30uM inactive
O=C(CN(Cc1ccco1)C(=O)c1ccccc1)Nc1ccc(Cl)c(Cl)c1	PfGluPho inh 62.3 | PfG6PD confirm inactive
N#Cc1c(NC(=S)NC(=O)c2ccccc2)sc2c1CCCC2	none
CC1CCc2[nH]c3ccc(C(=O)N(C)CC(=O)Nc4ccccc4Br)cc3c2C1 (stereo not drawn)	PfGluPho inh 89.9 | PfG6PD confirm inactive
CCCCCCn1c(=O)n2n(c1=O)[C@@H]1CN(S(=O)(=O)c3ccc(C)cc3)C[C@]1(O)[C@@H](OC(=O)NCc1ccccc1)C2	PfGluPho inh 66.8 (no result: T cell modulator, ATG4B inh, HKDC1 inhibitor) | PfG6PD confirm inactive
Cc1nnc(SCc2nc3scc(-c4ccccc4)c3c(=O)[nH]2)s1	PfGluPho inh 60 | PfG6PD confirm inactive
COc1cc(CNc2ccc(N3CCCC3)cc2)ccc1OCc1ccccc1F	PfGluPho inh 97.4 | PfG6PD confirm 59.3 | Diaph ctr 10uM inactive | Diaphorase 30uM inactive
COC(=O)[C@H](CC(C)C)N1Cc2cc(OC)cc(OC)c2-c2ccccc2S1(=O)=O	PfGluPho inh 65 (no result: T cell modulator) | PfG6PD confirm inactive
Cc1ccc(N=CC2=C(O)CC(c3ccccc3Cl)CC2=O)cc1 (stereo not drawn)	none (no result: PKA-R2B activ, PKA-R1A act)
CC(C)CCOc1ccc(C(=O)O)cc1	none
C=CCN(c1ccccc1)S(=O)(=O)c1cccc(C(=O)Nc2ccc(N3CCOCC3)cc2)c1	none (no result: T cell modulator)
COc1ccccc1C(=O)Nc1c(C(=O)N2CCN(C)CC2)oc2ccccc12	none
CCOc1ccccc1-n1c(=S)sc2c(=O)n(-c3ccc(C)cc3)c(=S)[nH]c21	PfGluPho inh 98 | PfG6PD confirm 78 | Diaph ctr 10uM 56 | Diaphorase 30uM 51
Cc1nc(NS(=O)(=O)c2ccccc2)sc1C(=O)N/N=C/c1ccccc1	PfGluPho inh 74.1 | PfG6PD confirm inactive
O=C(Nc1ccc(F)cc1F)Nc1sccc1-c1nc2ccccc2s1	PfGluPho inh 81 | PfG6PD confirm inactive
NC(=O)c1cc(N2C(=O)C=CC2=O)ccc1Cl	none
O=C(CN1C(=O)c2ccccc2C1=O)Nc1ccccc1	none
O=C(CCN1CCN(Cc2ccccc2)CC1)NNC(=O)Nc1cccc(C(F)(F)F)c1	none
CC[C@]1(C(=O)OC)[C@H]2C(=O)N(C)C(=O)[C@H]2[C@H]2CN(C)C(=NC3CCCCC3)N21	none (no result: T cell modulator)
CCc1ccc(NC(=S)NC(=O)c2c(-c3ccccc3Cl)noc2C)cc1	none
O=C(CSc1ccc(Cl)cc1)N1CCN(c2c(Cl)cccc2[N+](=O)[O-])CC1	none
Oc1c(Cl)cc(Cl)c2c1NCCC2	PfGluPho inh 78 (no result: T cell modulator) | PfG6PD confirm inactive
CC(Cc1ccc(O)c(O)c1)C(C)Cc1ccc(O)c(O)c1 (stereo not drawn)	PfGluPho inh 84 (no result: PKA-R2B activ, PKA-R1A act) | PfG6PD confirm 61 | Diaph ctr 10uM inactive | Diaphorase 30uM inactive
C=C1CCN(C(CC(C)C)C(=O)OC)S(=O)(=O)c2ccccc21 (stereo not drawn)	none
CCOC(=O)c1cc2c(=O)n3cccc(C)c3nc2n(Cc2ccco2)c1=NC(=O)c1cccnc1	PfGluPho inh 60.5 (no result: T cell modulator) | PfG6PD confirm inactive
CCCc1cc(C(=O)Nc2cccc([N+](=O)[O-])c2)cs1	PfGluPho inh 81 | PfG6PD confirm inactive
CCn1c(SCc2nc3scc(-c4ccccc4)c3c(=O)[nH]2)nnc1-c1cccs1	none | PfG6PD confirm 49 | Diaph ctr 10uM inactive | Diaphorase 30uM inactive
CCCn1c(SCC(=O)Nc2ccc(S(=O)(=O)N3CCOCC3)cc2)n[nH]c1=O	none (no result: T cell modulator, ATG4B inh, HKDC1 inhibitor)
O=C(CCN1C(=O)C2CCCCC2C1=O)Nc1ccc(Br)cc1F (stereo not drawn)	none
Cc1nc2ccc(Nc3nc4cc(S(=O)(=O)N5CCOCC5)ccc4o3)cc2s1	PfGluPho inh 93 | PfG6PD confirm 54 | Diaph ctr 10uM inactive | Diaphorase 30uM inactive
O=S(=O)(Nc1c(O)ccc2ccccc12)c1ccc(F)cc1	PfGluPho inh 75.8 | PfG6PD confirm inactive
Cc1cc(-n2c(C)cc(C(=O)CSc3ccccn3)c2C)no1	PfGluPho inh 67.4 | PfG6PD confirm inactive
CC1(OC(=O)C2CCCC2)C(=O)C=C2C=C(c3ccsc3)N(CC3CC3)C=C2C1=O (stereo not drawn)	PfGluPho inh 67.8 | PfG6PD confirm 49.8 | Diaph ctr 10uM inactive | Diaphorase 30uM inactive
Cc1noc(C)c1C(=O)OC(C)C(=O)c1ccc(C(C)(C)C)cc1 (stereo not drawn)	none (no result: T cell modulator, ATG4B inh, HKDC1 inhibitor)
Cc1ccc(S(=O)(=O)C=CS(=O)(=O)c2ccc(C)cc2)cc1	PfGluPho inh 113 (no result: T cell modulator, ATG4B inh, HKDC1 inhibitor) | PfG6PD confirm 93 | Diaph ctr 10uM inactive | Diaphorase 30uM inactive
COc1ccc(-n2c(=S)[nH]c3c(sc(=S)n3-c3ccccc3)c2=O)c(OC)c1	PfGluPho inh 89 | PfG6PD confirm 61 | Diaph ctr 10uM inactive | Diaphorase 30uM inactive
COc1cccc(-c2nn(C)c3sc(C(=O)NCc4ccc(C)o4)cc23)c1	PfGluPho inh 64 | PfG6PD confirm inactive
O=C(NNC(=O)c1ccccc1OCc1ccc(F)cc1)c1ccccc1O	PfGluPho inh 120.4 | PfG6PD confirm 69.5 | Diaph ctr 10uM 67.3 | Diaphorase 30uM 50.2
CCOC(=O)c1sc(NC(=O)C(C)C)c(C#N)c1C	PfGluPho inh 68 | PfG6PD confirm inactive
CC1CN(C(=O)CCC(=O)NCc2ccccc2)c2ccccc2O1 (stereo not drawn)	none
Nc1ccccc1Nc1ccc([N+](=O)[O-])cc1[N+](=O)[O-]	none
CN(C(=O)c1sc2nc(N3CCCC3)c3c(c2c1N)CC(C)(C)OC3)c1ccccc1	PfGluPho inh 66 | PfG6PD confirm inactive
Oc1ccc(N2CCN(CC(O)c3ccccc3)CC2)cc1 (stereo not drawn)	PfGluPho inh 80 | PfG6PD confirm inactive
